From ChEMBL document CHEMBL1165869, “Synthesis, characterization and antihypertensive activity of pyridazinone derivatives” (2010)

Tested on: Rattus norvegicus
Test: Antihypertensive activity against methyl prednisolone acetate-indcuced hypertension in normotensive albino rat assessed as reduction in mean arterial pressure at 20 mg/kg, ip after 1 hr
Type: functional, Artery
Set-up: scale not given: the % may be the effect or the level left
Conditions: route intraperitoneal
Method in brief: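 Albino rats (200–250 g), conditioned in restrainer 10 min daily for one week; hypertension induced by s.c. methyl prednisolone acetate 20 mg/kg/wk for 2 weeks. Compound suspended in 1% CMC, given i.p.; mean arterial pressure read 1 h later in conscious rats by non-invasive tail-cuff. Groups of 5; mean ± SEM; one-way ANOVA with Dunnett test versus hypertensive control.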

CC(C)Cc1ccc(C2=NN(Cn3ccc4ccccc43)C(=O)CC2)cc1
Activity: 28.91%

CCc1ccc(C2=NN(CN3CCOCC3)C(=O)CC2)cc1
Activity: 47.31%

COc1ccc(C2=NN(Cn3ccc4ccccc43)C(=O)CC2)cc1
Activity: 32.72%

CC(C)Cc1ccc(C2=NN(CN3CCN(C)CC3)C(=O)CC2)cc1
Activity: 28.29%

CCc1ccc(C2=NN(CN3CCN(C)CC3)C(=O)CC2)cc1
Activity: 47.14%

O=C1CCC(c2ccc(-c3ccccc3)cc2)=NN1CN1CCCC1
Activity: 30.14%

CC(C)Cc1ccc(C2=NN(CN3CCNCC3)C(=O)CC2)cc1
Activity: 32.48%

O=C1CCC(c2ccc(Cl)cc2)=NN1Cn1ccc2ccccc21
Activity: 36.3%

O=C1CCC(c2ccc(-c3ccccc3)cc2)=NN1Cn1ccc2ccccc21
Activity: 33.46%

CC(C)Cc1ccc(C2=NN(CN3CCCC3)C(=O)CC2)cc1
Activity: 32.97%

CCc1ccc(C2=NN(CN3CCCCC3)C(=O)CC2)cc1
Activity: 30.51%

O=C1CCC(c2ccc(Cl)cc2)=NN1CN1CCCC1
Activity: 30.01%

CC(C)Cc1ccc(C2=NN(CN3CCCCC3)C(=O)CC2)cc1
Activity: 16.09%

O=C1CCC(c2ccc(Cl)cc2)=NN1CN1CCNCC1
Activity: 28.78%

O=C1CCC(c2ccccc2)=NN1CN1CCCC1
Activity: 19.11%

COc1ccc(C2=NN(CN3c4ccccc4Sc4ccccc43)C(=O)CC2)cc1
Activity: 33.83%

CC(C)Cc1ccc(C2=NN(CN3c4ccccc4Sc4ccccc43)C(=O)CC2)cc1
Activity: 25.58%

O=C1CCC(c2ccc(-c3ccccc3)cc2)=NN1CN1CCNCC1
Activity: 30.14%

Cc1ccc(C2=NN(CN3c4ccccc4Sc4ccccc43)C(=O)CC2)cc1
Activity: 34.94%

Cc1ccc(C2=NN(CN3CCNCC3)C(=O)CC2)cc1
Activity: 40.98%

COc1ccc(C2=NN(CN3CCCCC3)C(=O)CC2)cc1
Activity: 27.16%

O=C1CCC(c2ccc(-c3ccccc3)cc2)=NN1CN1c2ccccc2Sc2ccccc21
Activity: 25.91%

Cc1ccc(C2=NN(CN3CCOCC3)C(=O)CC2)cc1
Activity: 14.12%

O=C1CCC(c2ccccc2)=NN1Cn1ccc2ccccc21
Activity: 15.81%

O=C1CCC(c2ccc(Cl)cc2)=NN1CN1CCCCC1
Activity: 24.84%

Cc1ccc(C2=NN(Cn3cncn3)C(=O)CC2)cc1
Activity: 41.16%

CCc1ccc(C2=NN(CN3c4ccccc4Sc4ccccc43)C(=O)CC2)cc1
Activity: 36.17%

CC(C)Cc1ccc(C2=NN(Cn3cncn3)C(=O)CC2)cc1
Activity: 34.94%

O=C1CCC(c2ccc(Cl)cc2)=NN1CN1c2ccccc2Sc2ccccc21
Activity: 38.88%

CN1CCN(CN2N=C(c3ccc(Cl)cc3)CCC2=O)CC1
Activity: 39.5%

O=C1CCC(c2ccc(-c3ccccc3)cc2)=NN1Cn1cncn1
Activity: 39.5%

O=C1CCC(c2ccccc2)=NN1CN1CCCCC1
Activity: 33.46%

COc1ccc(C2=NN(CN3CCN(C)CC3)C(=O)CC2)cc1
Activity: 36.05%

COc1ccc(C2=NN(CN3CCCC3)C(=O)CC2)cc1
Activity: 31.62%

Cc1ccc(C2=NN(CN3CCCCC3)C(=O)CC2)cc1
Activity: 35.56%

CN1CCN(CN2N=C(c3ccc(-c4ccccc4)cc3)CCC2=O)CC1
Activity: 25.58%

COc1ccc(C2=NN(Cn3cncn3)C(=O)CC2)cc1
Activity: 29.27%

Cc1ccc(C2=NN(CN3CCCC3)C(=O)CC2)cc1
Activity: 31.74%

O=C1CCC(c2ccccc2)=NN1CN1c2ccccc2Sc2ccccc21
Activity: 42.4%

O=C1CCC(c2ccccc2)=NN1Cn1cncn1
Activity: 38.7%

COc1ccc(C2=NN(CN3CCNCC3)C(=O)CC2)cc1
Activity: 35.44%

O=C1CCC(c2ccccc2)=NN1CN1CCNCC1
Activity: 41.99%

CCc1ccc(C2=NN(Cn3ccc4ccccc43)C(=O)CC2)cc1
Activity: 32.97%

CCc1ccc(C2=NN(CN3CCNCC3)C(=O)CC2)cc1
Activity: 36.05%

CCc1ccc(C2=NN(Cn3cncn3)C(=O)CC2)cc1
Activity: 29.52%

O=C1CCC(c2ccc(Cl)cc2)=NN1Cn1cncn1
Activity: 29.77%

CCc1ccc(C2=NN(CN3CCCC3)C(=O)CC2)cc1
Activity: 44.31%

Cc1ccc(C2=NN(Cn3ccc4ccccc43)C(=O)CC2)cc1
Activity: 23.85%

NNc1nncc2ccccc12 [HYDRALAZINE]
Activity: 40.76%

O=C1CCC(c2ccc(-c3ccccc3)cc2)=NN1CN1CCCCC1
Activity: 29.52%

O=C1CCC(c2ccc(-c3ccccc3)cc2)=NN1CN1CCOCC1
Activity: 29.52%

Cc1ccc(C2=NN(CN3CCN(C)CC3)C(=O)CC2)cc1
Activity: 39.13%

CC(C)Cc1ccc(C2=NN(CN3CCOCC3)C(=O)CC2)cc1
Activity: 24.22%

COc1ccc(C2=NN(CN3CCOCC3)C(=O)CC2)cc1
Activity: 29.77%

O=C1CCC(c2ccc(Cl)cc2)=NN1CN1CCOCC1
Activity: 25.83%

CN1CCN(CN2N=C(c3ccccc3)CCC2=O)CC1
Activity: 39.93%

O=C1CCC(c2ccccc2)=NN1CN1CCOCC1
Activity: 31.21%
